Test results taken from ChEMBL document CHEMBL4373651, “Indole compounds with N-ethyl morpholine moieties as CB2 receptor agonists for anti-inflammatory management of pain: synthesis and biological evaluation” (Medchemcomm, 2019).
The source made the active and inactive calls.

Columns and labels:
[1] = system: Rattus norvegicus; experiment: (§1) Antiinflammatory hyperalgesic activity against complete freund's adjuvant-induced mechanical hyperalgesic Sprague-Dawley rat model assessed as reduction in IL-1 beta production in paw skin at 0.1 mg/kg, ip pretreated with CFA for 24 hrs followed by compound administration and measured after 1 hr by ELISA; assay type: functional, organism-based
In short: (§2)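 Male Sprague-Dawley rats, 180–200 g, isoflurane anaesthesia. Left hind paw given intraplantar 50% CFA (50 µL in 0.9% saline), or saline. At 24 h, single i.p. dose of drug, antagonist, combination or vehicle (2 mL kg-1). 1 h after dosing, paw skin taken and homogenised in ice-cold buffer with protease inhibitor, then centrifuged. IL-1β, IL-6 and TNF-α in supernatant by ELISA. n = 6, one-way ANOVA with Tukey test.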

[2] = system: Rattus norvegicus; experiment: as §1, with “decrease” for “reduction”, “TNF alpha” for “IL-1 beta”, “10” for “0.1”, “ELISA relative to control” for “ELISA”; assay type: functional; in short: as §2
[3] = system: Rattus norvegicus; experiment: as §1, with “decrease” for “reduction”, “10” for “0.1”, “compound and 0.5 mg/kg CB1 receptor antagonist, AM281” for “compound”; assay type: functional, organism-based; in short: as §2
[4] = system: Rattus norvegicus; experiment: (§3) Antiinflammatory hyperalgesic activity against ip dosed complete freund's adjuvant-induced mechanical hyperalgesic Sprague-Dawley rat model assessed as increase in paw withdraw latency pretreated with CFA for 24 hrs followed by compound administration and measured at 1 hr by analgesiometer analysis; assay type: functional
In short: (§4)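 Male Sprague-Dawley rats, 180–200 g. Baseline mechanical paw withdrawal threshold taken with analgesiometer pressure on left hind paw, cut-off 250 g, endpoint complete withdrawal. Intraplantar 50% CFA (50 µL in 0.9% saline) under isoflurane. At 24 h, pre-drug threshold, then single i.p. dose of 0.0025–10 mg kg-1, antagonist combination or vehicle (2 mL kg-1). Thresholds read 1–24 h after dosing. % reversal = (post − pre)/(baseline − pre) × 100.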

[5] = Selectivity ratio of EC50 for human CB1 receptor expressed in CHO cells coexpressing Galpha16 to EC50 for human CB2 receptor expressed in CHO cells coexpressing Galpha16
In short: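 Ratio of EC50 values from the CB1 and CB2 cAMP assays in CHO-Gα16 cells: 30 min compound exposure at 37 °C with 1 mM IBMX and forskolin, chemiluminescent cAMP read-out, triplicates.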

[6] = system: Rattus norvegicus; experiment: (§5) Antiinflammatory hyperalgesic activity against ip dosed complete freund's adjuvant-induced mechanical hyperalgesic Sprague-Dawley rat model assessed as decrease in IL-6 production in paw skin pretreated with CFA for 24 hrs followed by compound administration and measured after 1 hr by ELISA; assay type: functional, organism-based; in short: as §2
[7] = system: Rattus norvegicus; experiment: as §1, with “IL-6” for “IL-1 beta”, “10” for “0.1”, “compound and 1 mg/kg CB2 receptor antagonist, SR144528” for “compound”; assay type: functional, organism-based; in short: as §2
[8] = system: Rattus norvegicus; experiment: as §3, with “against” for “against ip dosed”, “as” for “as increase in”, “latency at 0.0025 to 10 mg/kg, ip” for “latency”, “24 hrs” for “1 hr”; assay type: functional, organism-based; in short: as §4
[9] = system: Rattus norvegicus; experiment: as §1, with “10” for “0.1”, “compound and 1 mg/kg CB2 receptor antagonist, SR144528” for “compound”; assay type: functional, organism-based; in short: as §2
[10] = molecular target: Cannabinoid receptor 2 (Homo sapiens, UniProt P34972); experiment: Agonist activity at human CB2 receptor expressed in CHO cells coexpressing Galpha16 assessed as reduction in forsklin-induced cAMP production incubated for 30 mins by cAMP Hunter assay based […] analysis; assay type: functional, cell-based; conditions: read-out: EC50
Cannabinoid receptor 2, sequence (P34972 whole entry, the tested form may be a part): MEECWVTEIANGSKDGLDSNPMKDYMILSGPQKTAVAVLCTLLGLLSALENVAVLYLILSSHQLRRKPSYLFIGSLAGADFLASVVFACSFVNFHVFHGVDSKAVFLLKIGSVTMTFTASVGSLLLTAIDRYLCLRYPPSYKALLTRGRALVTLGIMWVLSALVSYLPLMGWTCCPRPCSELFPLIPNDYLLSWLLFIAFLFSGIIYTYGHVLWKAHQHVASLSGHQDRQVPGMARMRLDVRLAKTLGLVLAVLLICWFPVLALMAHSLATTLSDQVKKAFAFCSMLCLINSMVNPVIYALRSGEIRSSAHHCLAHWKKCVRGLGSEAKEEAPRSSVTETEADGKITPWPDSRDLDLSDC
In short: (§6)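 CHO cells expressing human CB1 or CB2 with Gα16, seeded overnight at 37 °C. Test compounds in stimulation buffer with 1 mM IBMX, 0.25% BSA and forskolin, 30 min at 37 °C. Cells lysed, cAMP read by enzyme fragment complementation chemiluminescence kit. Triplicate per dilution. Efficacy relative to CP-55940 reference run twice per plate. EC50 from means.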

[11] = system: Rattus norvegicus; experiment: Antiinflammatory hyperalgesic activity against ip dosed complete freund's adjuvant-induced mechanical hyperalgesic Sprague-Dawley rat model assessed as decrease in IL-1 beta production in paw skin pretreated with CFA for 24 hrs followed by compound administration and measured after 1 hr by ELISA; assay type: functional, organism-based; in short: as §2
[12] = system: Rattus norvegicus; experiment: as §1, with “decrease” for “reduction”, “10” for “0.1”, “ELISA relative to control” for “ELISA”; assay type: functional; in short: as §2
[13] = molecular target: Cannabinoid receptor 1 (Homo sapiens, UniProt P21554); experiment: Agonist activity at human CB1 receptor expressed in CHO cells coexpressing Galpha16 assessed as reduction in forsklin-induced cAMP production incubated for 30 mins by cAMP Hunter assay based […] analysis; assay type: cell-based; conditions: read-out: EC50; in short: as §6
Cannabinoid receptor 1, sequence (P21554 whole entry): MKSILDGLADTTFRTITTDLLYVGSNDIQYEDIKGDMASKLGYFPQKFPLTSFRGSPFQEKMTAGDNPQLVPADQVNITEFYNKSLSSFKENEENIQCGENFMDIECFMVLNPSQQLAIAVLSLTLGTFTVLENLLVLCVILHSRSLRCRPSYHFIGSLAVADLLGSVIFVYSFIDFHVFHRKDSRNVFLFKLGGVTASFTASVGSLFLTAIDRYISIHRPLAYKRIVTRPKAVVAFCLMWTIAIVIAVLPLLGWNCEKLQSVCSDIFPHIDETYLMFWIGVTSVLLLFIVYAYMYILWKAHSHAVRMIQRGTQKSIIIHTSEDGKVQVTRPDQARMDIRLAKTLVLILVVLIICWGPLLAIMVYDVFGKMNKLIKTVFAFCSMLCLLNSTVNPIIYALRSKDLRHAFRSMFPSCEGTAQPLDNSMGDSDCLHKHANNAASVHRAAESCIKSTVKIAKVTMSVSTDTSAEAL

[14] = system: Rattus norvegicus; experiment: Antiinflammatory hyperalgesic activity against complete freund's adjuvant-induced mechanical hyperalgesic Sprague-Dawley rat model assessed as paw withdraw latency at 10 mg/kg, ip pretreated with CFA for 24 hrs followed by compound and 1 mg/kg CB2 receptor antagonist, SR144528 administration by analgesiometer analysis; assay type: functional, organism-based; in short: as §4
[15] = system: Rattus norvegicus; experiment: (§7) Antiinflammatory hyperalgesic activity against complete freund's adjuvant-induced mechanical hyperalgesic Sprague-Dawley rat model assessed as increase in paw withdraw latency at 0.0025 to 10 mg/kg, ip pretreated with CFA for 24 hrs followed by compound administration and measured at 1 hr to 12 hrs by analgesiometer analysis; assay type: functional, organism-based; in short: as §4
[16] = system: Rattus norvegicus; experiment: as §1, with “TNF-alpha” for “IL-1 beta”, “10” for “0.1”, “compound and 1 mg/kg CB2 receptor antagonist, SR144528” for “compound”; assay type: functional, organism-based; in short: as §2
[17] = system: Rattus norvegicus; experiment: Antiinflammatory hyperalgesic activity against complete freund's adjuvant-induced mechanical hyperalgesic Sprague-Dawley rat model assessed as increase in paw withdraw latency at 10 mg/kg, ip pretreated with CFA for 24 hrs followed by compound and 0.5 mg/kg CB1 receptor antagonist, AM281 administration by analgesiometer analysis; assay type: functional, organism-based; in short: as §4
[18] = system: Rattus norvegicus; experiment: as §1, with “TNF-alpha” for “IL-1 beta”; assay type: functional, organism-based; in short: as §2
[19] = system: Rattus norvegicus; experiment: as §5, with “against” for “against ip dosed”, “skin at 10 mg/kg, ip” for “skin”, “ELISA relative to control” for “ELISA”; assay type: functional; in short: as §2
[20] = system: Rattus norvegicus; experiment: as §5, with “against” for “against ip dosed”, “skin at 10 mg/kg, ip” for “skin”, “compound and 0.5 mg/kg CB1 receptor antagonist, AM281” for “compound”; assay type: functional, organism-based; in short: as §2
[21] = system: Rattus norvegicus; experiment: as §5, with “against” for “against ip dosed”, “TNF-alpha” for “IL-6”, “skin at 10 mg/kg, ip” for “skin”, “compound and 0.5 mg/kg CB1 receptor antagonist, AM281” for “compound”; assay type: functional, organism-based; in short: as §2
[22] = system: Rattus norvegicus; experiment: Antiinflammatory hyperalgesic activity against complete freund's adjuvant-induced mechanical hyperalgesic Sprague-Dawley rat model assessed as reduction in IL-6 production in paw skin at 0.1 mg/kg, ip pretreated with CFA for 24 hrs followed by compound administration and measured after 1 hr by ELISA; assay type: functional, organism-based; in short: as §2
[23] = system: Rattus norvegicus; experiment: Antiinflammatory hyperalgesic activity against ip dosed complete freund's adjuvant-induced mechanical hyperalgesic Sprague-Dawley rat model assessed as decrease in TNF-alpha production in paw skin pretreated with CFA for 24 hrs followed by compound administration and measured after 1 hr by ELISA; assay type: functional, organism-based; in short: as §2
[24] = system: Rattus norvegicus; experiment: Antiinflammatory hyperalgesic activity against complete freund's adjuvant-induced mechanical hyperalgesic Sprague-Dawley rat model assessed as paw withdraw latency at 10 mg/kg, ip pretreated with CFA for 24 hrs followed by compound administration and measured at 24 hrs by analgesiometer analysis; assay type: functional, organism-based; in short: as §4
[25] = system: Rattus norvegicus; experiment: as §7, with “at” for “at 0.0025 to”, “9” for “12”; assay type: functional, organism-based; in short: as §4

In the case of `Cc1c(CCN2CCOCC2)c2cc(F)ccc2n1C(=O)c1cccc(Cl)c1Cl`, the Activity [1] is reported as “inactive”, the “fold change (FC)” value [2] is reported as 1.1 and the inhibition [3] is reported as “Active”. The Activity [4] was “Dose-dependent effect”, the ED50 [4] was 1.1 mg/kg and the “Ratio EC50” value [5] was >1000. The inhibition [6] was “Dose-dependent effect”, the Activity [7] was “inactive” and the Activity [8] was “inactive”. The Activity [9] was “inactive”, the EC50 [10] was 0.0189 µM and the inhibition [11] was “Dose-dependent effect”. The “fold change (FC)” value [12] was 1.3, the EC50 [13] was 29.2 µM and the Activity [14] was “inactive”. For the same compound, the Activity [15] was “Active”, the Activity [16] was “inactive” and the Activity [17] was “Active”. For the same compound, the Activity [18] was “inactive”, the “fold change (FC)” value [19] was 1.9 and the inhibition [20] was “Active”. For the same compound, the inhibition [21] was “Active”, the Activity [22] was “inactive” and the inhibition [23] was “Dose-dependent effect”.

In the case of `COc1ccc2c(c1)c(CCN1CCOCC1)c(C)n2C(=O)c1cccc(Cl)c1Cl`, the “fold change (FC)” value [2] is reported as 1.6, the “Ratio EC50” value [5] is reported as >1000 and the EC50 [10] is reported as 0.0507 µM. For the same compound, the “fold change (FC)” value [12] was 1.4, the EC50 [13] was 16.1 µM and the Activity [24] was “inactive”. For the same compound, the “fold change (FC)” value [19] was 2.5 and the Activity [25] was “Active”.
